Screens from PubChem BioAssay.
UCH37 DUB inh: inhibitors of human UCH37 deubiquitinase, primary screen, biochemical, Ub-AMC cleavage, fluorescence; purified proteasome/UCH37; Ubiquitin carboxyl-terminal hydrolase isozyme L5 (Homo sapiens), Q9Y5K5; inhibition, % (test concentration not listed); 330,000 tested, 0.33% active;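 active = mean inhibition over replicate wells above about 20%, limit read from the data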;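 also: 0% = compound-free wells with enzyme and 100% = wells lacking proteasome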
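Reagent: Ub-AMC substrate; assay system: Proteasome-associated human UCH37 deubiquitinase; controls: no-proteasome and no-compound wells; read-out: % inhibition of Ub-AMC cleavage fluorescence; timing: 30 min preincubation with enzyme, 25 min cleavage at room temperature; signal: AMC fluorescence from Ub-AMC cleavage, excitation 355 nm, emission 460 nm; buffer or medium: Tris-HCl pH 7.4 plus ovalbumin, ATP-MgCl2, DTT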
CASP6 VEID inh: human caspase-6 inhibitors, primary screen, biochemical, VEID-R110 fluorescence, single point, set 2. P55212. purified caspase-6, Z-VEID-R110 cleavage fluorescence. inhibition, % at 12.5 µM. 350,000 tested, 0.53% active. AID 686996, 2013;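 active = mean inhibition across replicates at least about 35%, with every replicate also reaching that limit, limit read from the data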;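 also: 0% = median of neutral control wells and 100% = no fluorescence left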
Target sequence (P55212 24-179 limits assumed): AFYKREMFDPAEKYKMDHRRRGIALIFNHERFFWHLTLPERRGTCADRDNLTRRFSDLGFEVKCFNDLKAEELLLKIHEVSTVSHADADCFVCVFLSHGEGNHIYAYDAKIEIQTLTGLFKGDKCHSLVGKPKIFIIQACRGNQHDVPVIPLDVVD
Target sequence (P55212 194-293 limits assumed): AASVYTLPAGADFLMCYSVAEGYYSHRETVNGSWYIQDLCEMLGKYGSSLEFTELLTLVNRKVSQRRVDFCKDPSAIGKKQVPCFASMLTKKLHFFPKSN
NSD2 inh: NSD2 histone methyltransferase inhibitors, primary screen, biochemical, AlphaScreen, single concentration, set 2 | Histone-lysine N-methyltransferase NSD2 (Homo sapiens), O96028 | NSD2 peptide methylation, 120 min | inhibition, % at 12.5 µM | 310,000 tested, 0.54% active | AID 743445, 2014; in the data active = inhibition above about 50%
FGF22 binding: binders of human FGF22 protein, primary screen, FGF22 synaptogenesis inhibitor project, biophysical, thermal shift, single point; recombinant FGF22 thermal shift, SYPRO orange fluorescence; percent of sucrose octasulfate shift, DMSO zero; AID 651658, 2012; activity (Tm shift, normalised), % at 9.99 µM; 340,000 tested, 1.5% active;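 active = mean Tm shift, scaled 0 neutral to 100 positive control, at about 1.3% or above, every replicate too, limit read from the data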
Target sequence (Q9HCT0 whole entry, looked up): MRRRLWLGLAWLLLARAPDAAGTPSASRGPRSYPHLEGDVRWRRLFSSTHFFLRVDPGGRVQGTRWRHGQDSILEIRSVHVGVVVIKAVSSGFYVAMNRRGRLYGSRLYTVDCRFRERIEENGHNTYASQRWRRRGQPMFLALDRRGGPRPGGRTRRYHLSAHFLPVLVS
SIRT5 inh: SIRT5 desuccinylase inhibitors, primary screen, biochemical, fluorescence imaging, single point, set 5; NAD-dependent protein deacylase sirtuin-5, mitochondrial (Homo sapiens), Q9NXA8; inhibition, % at 15 µM; 330,000 tested, 1.1% active; Purified SirT5, succinyl-peptide AMC, trypsin-coupled fluorescence; AID 652115, 2013; in the data active = inhibition above about 15%
* = called active by the depositor; · = no result given. An excerpt weighted towards active compounds, which were near 2.6% of everything screened.

SMILES	UCH37 DUB inh	CASP6 VEID inh	NSD2 inh	FGF22 binding	SIRT5 inh
CCN(CC)C(=O)C1=C(C)N(Cc2ccccc2)C(=O)C(CC(=O)NCCCCc2ccccc2)C1 (stereo not drawn)	·	-1	·	43*	·
CC(C)Oc1cccc(C(=O)NN=Cc2ccoc2)c1	-2	·	·	·	·
Cc1ccc(S(=O)(=O)N(C)C[C@@H]2Oc3ncc(C#Cc4ccc(C(F)(F)F)cc4)cc3C(=O)N([C@H](C)CO)C[C@@H]2C)cc1	·	3	·	-1	25*
CN(CC(=O)Nc1c(Cl)cccc1Cl)C(=O)Cc1ccc2c(c1)CCC2	1	1	2	0	-3
CC12CCC(=O)N1C(C(=O)Nc1nc(-c3ccc(F)c(F)c3)cs1)CS2 (stereo not drawn)	1	7	9	0	15*
C[C@H]1CN([C@@H](C)CO)C(=O)c2cc(NC(=O)CCC(F)(F)F)ccc2O[C@@H]1CN(C)Cc1ccc(C(=O)Nc2ccccc2N)cc1	·	-2	·	0	4
COc1ccc(S(=O)(=O)N(C)C[C@@H]2OCCCC[C@H](C)Oc3ccc(NS(=O)(=O)c4cccs4)cc3C(=O)N([C@@H](C)CO)C[C@H]2C)cc1	·	-3	·	0	19*
Cc1nc(CN(C)C(=O)c2cc(COc3ccc4ncccc4c3)on2)cs1	1	-3	-2	43*	-4
Nc1ccc(C(=O)N2CCCC2)cc1	4	·	-2	·	·
O=C(CCCN1C(=O)/C(=C/c2cccs2)SC1=S)Nc1cccnc1	4	1	6	44*	-2
O=C(O)c1cccc(N2C(=O)c3cccc(Oc4ccc(Cl)cc4)c3C2=O)c1	4	0	-1	43*	0
COc1ccc2c3c([nH]c2c1)[C@H](CO)NCC31CN(C(=O)Cc2cccnc2)C1	·	·	·	0	·
O=C(CCC1CCCN(Cc2cccc3c2OCO3)C1)NCc1ccc(F)c(F)c1 (stereo not drawn)	0	6	3	0	38*
COC(CN1CCc2c(C)nc3c(C#N)cnn3c21)OC	-94	-2	-4	1	17*
COc1ccc(S(=O)(=O)N(C)C[C@H]2OCCCC[C@H](C)Oc3ccc(NS(C)(=O)=O)cc3C(=O)N([C@@H](C)CO)C[C@H]2C)cc1	·	3	·	0	-4
CCCCNc1c([N+](=O)[O-])ncn1C	5	1	-6	0	2
O=C(O)C[C@@H]1CC[C@@H](NC(=O)c2ccccc2F)[C@H](CO)O1	·	1	·	0	-3
Cc1nn(-c2cccc(C(=O)O)c2)c(C)c1[N+](=O)[O-]	3	1	0	44*	4
CCn1c(SCC(=O)NCCOc2ccccc2)nc2ccccc2c1=O	28*	·	35	·	·
CN(C)CC(=O)N[C@@H]1C=C[C@@H](CC(=O)NCc2ccccc2F)O[C@H]1CO	·	-1	·	0	-1
OCC(O)C1OC(Nc2ccc(Br)cc2)C(O)C1O (stereo not drawn)	3	0	-2	43*	1
Cc1ccc2nc(NC3=NC(CC(=O)O)C(=O)N3)nc(C)c2c1 (stereo not drawn)	-2	1	-1	·	44*
NC(=S)c1ncc(C(F)(F)F)cc1Cl	1	-2	3	0	-5
CC(=NNc1ccc(C(=O)O)cc1)c1ccc(Br)cc1	16	·	·	·	·
Cc1cccc(C=NN=Cc2cccc(C)c2)c1	5	·	·	·	·
CC(O)CNCCCOc1cccc(Oc2ccccc2)c1 (stereo not drawn)	8	0	3	0	-2
C[C@@H]1CCCCO[C@H](CN(C)C(=O)c2ccccc2)[C@H](C)CN([C@@H](C)CO)C(=O)c2cc(NC(=O)Nc3cccc4ccccc34)ccc2O1	·	-3	·	0	0
C[C@H](CO)N1C[C@H](C)[C@H](CN(C)Cc2ccc(Oc3ccccc3)cc2)Oc2ccc(NS(=O)(=O)c3ccccc3)cc2CC1=O	·	52*	·	0	12
O=S(=O)(Nc1cccc(S(=O)(=O)N2CCCCC2)c1)c1ccccc1F	3	2	3	44*	·
C[C@@H](NC(=O)[C@H]1[C@H](CO)[C@H]2Cn3c(ccc(-c4cccnc4)c3=O)[C@H]2N1C)c1ccccc1	·	0	·	0	2
